Screens (PubChem BioAssay)
In the library only some 1.6% were active in any assay of this set; here they are far more common.
ABCB1 block – inhibitors of human ABCB1 transporter, ABCG2 counter-screen | P08183 | CCRF-Adr cells, JC-1 efflux, flow cytometry | inhibition, % at 6.6 µM | hit rate 0.067% among 190,000; in the data active means inhibition above about 40%;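 further: higher value means more JC-1 retained so stronger ABCB1 efflux block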
PHOSPHO1 inh – inhibitors of human PHOSPHO1 phosphatase; Q8TCT1; recombinant PHOSPHO1, absorbance phosphatase assay; inhibition, % at 13.3 µM; hit rate 1.1% among 290,000; in the data active means inhibition above about 60%
Target sequence (Q8TCT1 whole entry, looked up): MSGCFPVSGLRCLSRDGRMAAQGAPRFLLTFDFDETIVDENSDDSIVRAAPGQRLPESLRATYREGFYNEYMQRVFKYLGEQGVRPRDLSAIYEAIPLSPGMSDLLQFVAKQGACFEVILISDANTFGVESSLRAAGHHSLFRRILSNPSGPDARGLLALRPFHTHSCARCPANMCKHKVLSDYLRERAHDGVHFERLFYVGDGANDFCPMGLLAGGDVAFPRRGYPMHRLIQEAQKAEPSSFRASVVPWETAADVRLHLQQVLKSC
HSV replic up – HSV replication enhancement; HSV replication augmentation in cells, fold increase; maximum fold increase; AID 1956; hit rate 0.005% among 220,000; in the data active means maximum fold increase above about 1.5; tested in PC3 cells
NCF1 inh – blocks human p47phox regulatory protein of NADPH oxidases; P14598; p47phox/p22phox peptide binding, fluorescence polarization, 2 h; inhibition, % at 24.7 µM; hit rate 0.53% among 220,000; AID 1274;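 active means inhibition above about 30%, limit read from the data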
Target sequence (P14598 whole entry, looked up): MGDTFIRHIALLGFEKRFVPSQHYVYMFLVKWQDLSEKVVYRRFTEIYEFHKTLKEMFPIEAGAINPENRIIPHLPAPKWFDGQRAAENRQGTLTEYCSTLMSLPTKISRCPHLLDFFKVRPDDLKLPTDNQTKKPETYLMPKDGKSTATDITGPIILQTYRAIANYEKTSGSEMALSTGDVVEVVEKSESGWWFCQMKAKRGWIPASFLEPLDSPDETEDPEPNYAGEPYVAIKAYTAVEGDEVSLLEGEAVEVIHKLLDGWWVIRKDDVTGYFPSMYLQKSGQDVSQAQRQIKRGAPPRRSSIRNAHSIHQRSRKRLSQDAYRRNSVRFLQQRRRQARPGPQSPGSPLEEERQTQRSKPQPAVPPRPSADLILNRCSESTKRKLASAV
PKD1 kinase inh – inhibitors of human PKD1 kinase; Q15139; PKD1 kinase fluorescence polarization assay; inhibition, % (test concentration not listed); hit rate 0.056% among 200,000; in the data active means inhibition above about 50%
ABCG2 inh – inhibitors of human ABCG2 transporter, ABCB1 counter-screen; IgMXP3 cells, JC-1 efflux, flow cytometry; inhibition, % at 6.6 µM; hit rate 0.1% among 190,000; AID 1325;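 active means inhibition above 80%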
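Times: 10 min at 25 °C | Test system: Two drug-resistant human cell lines, ABCG2 and ABCB1 | Quantity: 3 million cells/mL final, two lines in 1:1 ratio | Signal: Flow cytometry, 530 nm JC-1 signal | Dosing: Compound at 6.6 µM | Controls: Nicardipine and DMSO wells | Reagent: JC-1 as fluorescent efflux pump substrate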
Hits are given with their value; . = inactive; / = no result shown; + = active, no number.

SMILES	ABCB1 block	PHOSPHO1 inh	HSV replic up	NCF1 inh	PKD1 kinase inh	ABCG2 inh
Cc1nn2c(c1-c1ccc(Cl)cc1)N=C(c1ccco1)CC2c1ccccc1 (stereo not drawn)	.	.	.	.	.	.
CC1(C)Cc2c(C#N)c(N)sc(=S)c2CO1	.	80	.	.	.	.
O=C(NCc1ccccn1)NC1CCCCC1	.	.	.	.	.	.
COc1ccc(OCc2nnc(SCC(=O)Nc3ccc(C)cc3)o2)cc1	/	.	/	/	/	/
Cc1c(C(=O)OC(C)C)[nH]c2c1C(=O)CCC2	.	.	.	+	.	.
COC(=O)/C(=N\OCc1ccc(C#N)cc1)c1c(C)nn(C)c1C	/	.	/	/	/	/
Cc1cc(O)c(/C=N/Nc2cccc(Cl)c2)c(=O)o1	.	101	.	.	.	.
C=CC#CC[N+]1(CC#Cc2ccccc2)CCOCC1	.	.	.	61	.	.
Cc1nn(Cc2ccccc2)c(C)c1NC(=O)CSc1nc(-c2ccccc2)nc2c1cnn2-c1ccccc1	.	.	/	32.1	.	.
CCCCCCNC(=O)N[C@@H](C(=O)NCCC[C@H]1CN2C(=NC[C@@H]2Cc2ccccc2)N1CCc1cccc(OC)c1)C(C)C	/	.	.	66.1	/	/
CS(=O)(=O)N(Cc1ccc(Cl)cc1)c1ccc(C(=O)N2CCN(c3ccccc3)CC2)cc1	.	100	.	.	.	.
CNC(=O)c1ccccc1Sc1ccccc1C#N	.	.	.	.	.	.
CC(=O)Nc1nc(=S)ss1	.	79	.	.	.	.
CC(C)NC(=S)N/N=C/c1ccc(C(C)(C)C)cc1	.	.	.	.	.	.
CCNc1nn2ccccc2c1/C=C(\C#N)C(=O)OCC	/	.	.	.	/	/
O=C(NNC(=S)NC(=O)c1ccccc1[N+](=O)[O-])c1ccccc1[N+](=O)[O-]	.	85.0	.	.	.	.
COc1cc(/C=N/N=C(N)N)ccc1OCc1ccc(Cl)cc1	.	.	.	.	.	.
O=C(N/N=C/c1ccc2c(c1)OCO2)c1sc2cc(Cl)ccc2c1Cl	.	.	.	31.5	.	.
O=C(CSc1nc2cc(Cl)ccc2s1)c1cc2ccccc2o1	.	101.6	/	.	.	.
O=C(CCS(=O)(=O)c1cccs1)N1CCCC1	.	64	.	.	.	.
CCOC(=O)c1c(N)sc2c1CCCC2	.	.	.	.	.	.
COc1ccc(C2NC(=S)N3C(c4ccc(OC)cc4)NC(=S)N23)cc1 (stereo not drawn)	.	98	.	.	.	.
CC(NC(=O)C1CCC(C(=O)NC(C)c2ccccc2)CC1)c1ccccc1 (stereo not drawn)	/	.	/	/	/	/
COC(=O)c1cn(C(=O)c2ccc(OC)cc2)c2ccccc12	/	.	/	/	/	/
Cc1cc(OCc2cc(C(=O)NCc3csc(C(C)C)n3)no2)cc(C)c1Cl	/	67.8	/	/	/	/
SMILES	ABCB1 block	PHOSPHO1 inh	HSV replic up	NCF1 inh	PKD1 kinase inh	ABCG2 inh
Cc1ccccc1-c1nn(-c2ccc(F)cc2F)cc1CNCCCN(C)C	.	.	.	.	.	.
COc1ccc(C(=O)N(C)Cc2ccc(C)o2)cc1OC1CCN(C(C)C)CC1	/	.	/	/	/	/
Cc1c(NC(=O)Nc2cccc(Cl)c2)c(=O)n(-c2ccccc2)n1C	.	.	.	.	.	.
O=C(CCCOc1ccc(Cl)cc1Cl)NCCc1ccccn1	/	.	/	/	/	/
Cc1cc(C)nc(SCc2csc(N)n2)n1	.	84	.	.	.	.
O=c1c2ccccc2nc(N/N=C/c2ccc(O)cc2)n1O	.	88	/	.	.	.
O=C(O)c1c[nH]c(=S)n1-c1ccc(F)cc1	.	103.6	.	.	.	.
CN(CCc1ccccn1)C(=O)CCC1CCCN(C(=O)c2ccsc2)C1 (stereo not drawn)	.	61	.	.	.	.
CCCOc1ccc(C2NC(=S)NC(c3ccccc3)=C2C(=O)Nc2ccc(C)cc2)cc1OC (stereo not drawn)	.	.	.	.	.	.
O=C(O)c1cc(-c2ccc(/C=C3\NC(=O)N(c4ccc(Cl)cc4)C3=O)o2)ccc1Cl	.	.	.	.	.	.
CCCC(=O)Nc1c(-c2cccc(C)c2)c(=O)c2ccccc2n1C	/	.	/	/	/	/
CCN(CC)c1ccc(NC(=O)c2ccccc2F)cc1S(=O)(=O)Nc1ccccc1OC	.	64.3	.	.	.	.
CCOc1cccc(-c2nnc(SCC(=O)Nc3cc(OC)cc(OC)c3)n2N)c1	.	.	.	.	.	.
CC(Sc1ccccc1)C(=O)N1CCN(S(=O)(=O)c2ccc(Cl)cc2)CC1 (stereo not drawn)	/	.	/	/	/	/
COC(=O)c1[nH]c2ccc(C)cc2c1NC(=O)CN1CCN(Cc2ccccc2)CC1	.	85	.	.	.	.
CCOc1ccc(N2C(=O)CC(Sc3nc4ccc(OCC)cc4s3)C2=O)cc1 (stereo not drawn)	/	/	.	/	.	/
CCc1nnc(NC(=O)CSc2nnc(COc3ccccc3C)o2)s1	.	97	.	.	.	.
CN1CCN(C2=C(Cl)C(=O)C(c3cnc(N4CCCCC4)s3)=C(Cl)C2=O)CC1	.	.	.	47.5	.	.
O=C(c1cc(Br)c(Br)s1)N1CCN(c2ccccn2)CC1	/	.	/	/	/	/
O=C(Nc1ccc(N2CCCC2)cc1)c1ccc(Br)cc1	/	.	/	/	/	/
CCn1c(CSCc2ccc(F)cc2)nnc1SCC(=O)NCc1ccccc1	.	64.4	.	.	.	.
CCOc1ccc2[nH]c(=S)[nH]c2c1	.	103	.	.	.	.
CCN1CCc2c(OCC(=O)Nc3ccccc3)cccc2C1=O	/	.	/	/	/	/
Nn1c(=O)c2ccccc2n2c(SCc3ccc(C(F)(F)F)cc3)nnc12	.	90	.	.	.	.
CCN(CC)C(=O)Cn1cnc2sc(C(=O)N3CCN(Cc4ccc5c(c4)OCO5)CC3)c(C)c2c1=O	.	.	.	.	.	.
SMILES	ABCB1 block	PHOSPHO1 inh	HSV replic up	NCF1 inh	PKD1 kinase inh	ABCG2 inh
O=C(C1CCCO1)N1CCN(C(=S)Nc2ccc(Cl)cc2)CC1 (stereo not drawn)	.	.	.	.	.	.
COc1cc2nc(SCc3ccc(Cl)cc3Cl)n(Cc3cccs3)c(=N)c2cc1OC	.	.	.	.	.	.
CCOc1cccc(NC(=O)c2ccc(S(=O)(=O)N3CCCC3)cc2)c1	/	.	.	.	/	/
C[N+]1(CCOc2ccc([N+](=O)[O-])cc2)CCOCC1	.	97	.	.	.	.
O=[N+]([O-])c1ccc(/C=N/N2CCCCC2)cc1	/	.	/	/	/	/
COc1c2ccoc2nc2c(OC)c(OCC(O)C(C)(C)O)ccc12 (stereo not drawn)	.	.	.	.	.	.
CCOC(=O)c1[nH]c2ccc(Br)cc2c1NC(=O)CCN1CCC(C)CC1	.	.	.	.	.	.
O=C(NCCCN1CCOCC1)c1ccc(CNS(=O)(=O)c2ccc(F)cc2)cc1	/	.	.	.	.	/
Cc1c(C(=O)Nc2c(C)n(C)n(-c3ccccc3)c2=O)oc2ccc(Cl)cc12	/	70.6	/	/	/	/
